Assay outcomes as filed in PubChem.
procasp3 activ: activators of human procaspase-3; recombinant procaspase-3 D3A, Ac-DEVD-pNA absorbance 405 nm; 330,000 compounds, 0.11% hits; activation, % at 8.5 µM; AID 463141;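 active = activation above the mean of all tested compounds plus 3 SD, cut at about 21% in these data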;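 note: 0% = DMSO alone and 100% = DMSO wells spiked with extra 5 µM PC-3 D3A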
Target sequence (P42574 whole entry D9A/D28A/D175A): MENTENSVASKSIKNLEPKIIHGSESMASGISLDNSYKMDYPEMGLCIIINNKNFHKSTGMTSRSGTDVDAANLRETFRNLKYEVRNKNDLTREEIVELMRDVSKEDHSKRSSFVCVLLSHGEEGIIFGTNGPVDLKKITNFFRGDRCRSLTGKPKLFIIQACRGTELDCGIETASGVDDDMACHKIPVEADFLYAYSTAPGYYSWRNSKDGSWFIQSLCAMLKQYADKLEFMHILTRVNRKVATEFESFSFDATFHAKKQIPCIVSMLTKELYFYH
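Assay system: Procaspase-3 D3A mutant, all three cleavage aspartates alanine. Buffer or medium: Zinc-free HEPES saline buffer with Triton X-100. Times: 1 h compound preincubation, 2 h substrate hydrolysis at 25 °C. Measured by: 405 nm absorbance of p-nitroaniline, reads at 0 and 120 min. Read-out basis: percent activation relative to control range. Replicates: singlicate.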
LYPLA1 counter: LYPLA1 (human) inhibition in PME1 counter-screen. recombinant LYPLA1, FP-Rh probe fluorescence polarization. AID 2174. inhibition, % at 5.9 µM. 320,000 compounds, 0.16% hits;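 active = inhibition above the mean of all tested compounds plus 3 SD, set per campaign, cut at about 14% in these data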;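 note: inhibitors block serine hydrolase probe labeling of LYPLA1 so polarization falls; 0% = enzyme with DMSO and 100% = wells lacking LYPLA1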
Target sequence (O75608 whole entry, looked up): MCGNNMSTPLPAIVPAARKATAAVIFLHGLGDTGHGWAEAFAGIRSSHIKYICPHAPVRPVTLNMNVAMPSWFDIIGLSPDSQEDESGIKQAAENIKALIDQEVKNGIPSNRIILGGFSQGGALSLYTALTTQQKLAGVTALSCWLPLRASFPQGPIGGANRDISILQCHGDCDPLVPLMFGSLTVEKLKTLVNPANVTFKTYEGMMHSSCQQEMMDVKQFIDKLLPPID
LYPLA2 counter: blocks human lysophospholipase 2, a PME1 counter-screen. O95372. AID 2177. 320,000 compounds, 0.38% hits. recombinant LYPLA2, FP-Rh probe fluorescence polarization. inhibition, % at 5.9 µM;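 active = inhibition above the screen-wide mean plus 3 SD, limit set per campaign, cut at about 26% in these data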;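 note: 0% = LYPLA2 with DMSO and 100% = wells lacking LYPLA2 enzyme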
procasp7 counter: counter-screen: procaspase-7 (human) activation; recombinant procaspase-7, Ac-DEVD-pNA absorbance 405 nm; D23A/D198A/D206A triple mutant, cannot self-cleave; scale: DMSO 0, 5 µM enzyme 100; activation, % at 8.5 µM; 330,000 compounds, 0.093% hits; AID 463210;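 active = percent activation above the screen-wide mean plus 3 SD, cut at about 25% in these data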
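Assay system – Uncleavable procaspase-7 mutant enzyme · Quantity – 2 µM procaspase-7 mutant as dispensed · Times – 1 h preincubation, 2 h reaction · Dosing – single nominal 8.5 µM compound dose, 0.8% DMSO final · Buffer or medium – Zinc-free 50 mM HEPES buffer, pH 7.4, with NaCl and Triton X-100 · Detection – Epi-absorbance of released pNA at 405 nm, two timepoints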
PREPL inhibitor: inhibitors of human prolyl oligopeptidase-like enzyme PREPL; recombinant PREPL, fluorescence polarization activity-based probe; inhibition, % at 5.96 µM; 320,000 compounds, 0.68% hits;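 note: 0% = enzyme with DMSO and 100% = wells lacking enzyme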
PREPL confirm: human PREPL inhibition, confirmation; shares compounds with PREPL inhibitor; recombinant PREPL, fluorescence polarization activity probe; inhibition, % at 5.96 µM; 2,000 compounds, 67% hits;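 note: 0% = protein with DMSO and 100% = wells lacking protein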
The depositor's hits bear a star; · = not tested or not shown. Only some compounds are listed: those with a hit (about 1.1% of all), similar ones and a draw of the others. Cut-off read from the data, not from the text of the source, unless noted: active = inhibition above about 43%; inactive = the rest.

SMILES	procasp3 activ	LYPLA1 counter	LYPLA2 counter	procasp7 counter	PREPL inhibitor	PREPL confirm
COc1ccccc1NS(=O)(=O)c1cccc(C(=O)N2CCN(Cc3ccc4c(c3)OCO4)CC2)c1	11.3	-2.7	0.7	-0.3	24.2	·
CC(=O)c1cccc(CN2CCC(CO)(CCOc3ccccc3)CC2)c1	-6.4	2.5	7.5	2.1	-17.0	·
CC(CCc1ccccc1)NCc1cccc2ccccc12 (stereo not drawn)	-2.6	0.9	-1.4	1.8	-28.7	·
COc1ccccc1NC(=O)CN1C(=O)NC2(CCCc3ccccc32)C1=O (stereo not drawn)	7.8	1.7	-0.1	12.1	2.8	·
COc1ccc2c(c1)[nH]c1c(N3CCN(Cc4ccc5c(c4)OCO5)CC3)ncnc12	-9.1	-6.2	1.7	-0.3	66.9*	64.0*
CC[C@@H](C)[C@@H]1CN([C@@H](C)CN2CCC[C@H]2CN2C(N)=NC[C@@H]2Cc2ccccc2)C(=N)N1CCc1ccc(Cl)c(Cl)c1	5.4	·	·	11.7	52.1*	41.5
COC(=O)CCCC1=CC2=CC(=O)C(C)(OC(=O)c3cccs3)C(=O)C2=CN1CCc1c[nH]c2ccccc12 (stereo not drawn)	5.2	-2.4	1.4	-11.7	44.5*	22.5
O=C(CCn1c(=O)oc2cc(Cl)ccc21)Nc1ccc(N2CCOCC2)cc1	-14.0	2.4	5.5	-2.5	49.3*	49.0*
CCN(CCCNC(=O)C1c2ccccc2C(=O)N(CCOC)C1c1ccc(F)cc1)Cc1ccccc1 (stereo not drawn)	9.0	1.9	1.3	1.1	49.1*	17.0
CCN1C(=O)[C@@H]2[C@@H](c3ccc(-c4ccc(C(C)=O)cc4)c(OC)c3)N3CCC[C@@]3(C(=O)OC)[C@@H]2C1=O	1.8	-0.6	5.5	7.2	3.2	·
CC[C@@H](C)[C@@H]1CN([C@@H](CN2CCC[C@H]2CN2C(N)=NC[C@H]2C(C)C)C(C)C)C(=N)N1CCc1ccc(Cl)c(Cl)c1	1.1	·	·	4.6	59.9*	50.0*
Cc1ccc(CN2CC(C(=O)Nc3cc(C)ccn3)CC2=O)cc1 (stereo not drawn)	10.7	-0.2	5.3	6.0	-12.8	·
CCN1CCN(C(=O)c2ccc(COc3cccc(Cl)c3)o2)CC1	-0.2	2.6	4.8	3.4	-11.5	·
COc1ccc(-c2nc(C#N)c(NCc3ccc(C)cc3)o2)cc1OC	1.2	-0.9	8.0	3.3	21.2	·
CN(C)c1ccc(/C=N/NC(=S)NCc2ccccc2)cc1	89.8*	0.1	8.5	32.0*	50.9*	54.9*
O=C(c1ccccc1F)n1c2c(c3ccccc31)CCCC2	7.1	-1.3	-0.4	1.7	-4.5	·
CN(CC(=O)Nc1ccc(Cl)cc1)C(=O)c1cccc(S(=O)(=O)N2CCN(Cc3ccccc3)CC2)c1	1.4	-4.3	-5.8	0.8	55.2*	67.7*
C/C(=N\Nc1nc2ccccc2[nH]1)c1cc2ccccc2o1	0.2	2.6	2.5	-14.1	76.4*	71.8*
CCO[C@H]1OC(C(=O)N2CCN(Cc3ccc4c(c3)OCO4)CC2)=C[C@@H](c2csc3ccccc23)[C@@H]1CCCO	1.2	0.4	5.3	-8.7	53.8*	46.0*
CN1CCN(c2ccc(NC(=O)COc3ccccc3Cl)cc2)CC1	-0.6	3.1	7.1	8.6	44.3*	41.5
O=C(COc1cccc(Cl)c1)Nc1ccc(N2CCOCC2)cc1	2.6	3.7	2.0	-3.4	46.0*	46.7*
CNC[C@H](Cc1cccc2ccccc12)NC[C@H](CCSC)NCC1CCC(C(C)(C)C)CC1 (stereo partly drawn)	-1.6	·	·	-3.2	43.5*	33.6
Cc1ccccc1NC(=O)C(=O)NNC(=O)COc1ccc2ccccc2c1	5.6	2.4	4.6	1.9	15.5	·
COc1ccc(Cl)cc1NS(=O)(=O)c1cccc(C(=O)NCC(c2ccco2)N(C)C)c1 (stereo not drawn)	-5.1	0.7	-0.7	0.7	5.0	·
CN(C)CCCNc1cc(C(C)(C)C)nc2c(-c3ccc(Cl)cc3)cnn12	9.5	-0.9	1.4	1.2	52.3*	48.6*
O=C(Nc1ccc(N2CCN(C(=O)c3ccco3)CC2)c(Cl)c1)c1cccs1	2.6	0.2	10.5	9.7	31.6	·
COc1cccc(C2c3[nH]c4ccccc4c3C[C@H]3C(=O)N(CCCCCO)CC(=O)N23)c1 (stereo partly drawn)	5.2	-3.0	-2.5	-4.7	4.2	·
Cc1ccsc1C(=O)N1CCCC(N(C)Cc2ccccc2)C1 (stereo not drawn)	7.7	2.7	5.7	-3.5	-0.5	·
CCCCCNc1nc(N2CCCC2)c2c(c1C#N)CCN(C)C2	-2.9	-0.6	0.7	-11.2	54.6*	56.8*
